From ChEMBL document CHEMBL5058577, “EUbOPEN Chemogenomics Library 2 (Multiplex)” (2022)

Test system: HEK-293T
Test: Multiplex assay against HEK293T
Type: toxicity, cell-based
Conditions: human
Method in brief: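 Imaging took place on a CQ1 microscope at 37°C and 5% CO2 once compound had been added to live cells stained at seeding with Hoechst33342, BioTracker Green Microtubule Cytoskeleton Dye, MitoTracker Red and Annexin V Alexa Fluor 680. CellPathfinder machine-learning gating classed cells as Hoechst high-intensity objects or normal cells, classed normal cells as having healthy, pyknosed or fragmented nuclei, and classed pyknosed cells as mitotic or apoptotic. Tubulin, mitochondrial-mass and membrane-permeability phenotypes are per cents of the healthy-nucleus cells.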

[1] = 12 h, 1 µM, compound concentration 1 uM, replicate 1
[2] = 12 h, 1 µM, compound concentration 1 uM, replicate 2
[3] = 12 h, 10 µM, compound concentration 10 uM, replicate 1
[4] = 12 h, 10 µM, compound concentration 10 uM, replicate 2
[5] = 24 h, 1 µM, compound concentration 1 uM, replicate 1
[6] = 24 h, 1 µM, compound concentration 1 uM, replicate 2
[7] = 24 h, 10 µM, compound concentration 10 uM, replicate 1
[8] = 24 h, 10 µM, compound concentration 10 uM, replicate 2
[9] = 48 h, 1 µM, compound concentration 1 uM, replicate 1
[10] = 48 h, 1 µM, compound concentration 1 uM, replicate 2
[11] = 48 h, 10 µM, compound concentration 10 uM, replicate 1
[12] = 48 h, 10 µM, compound concentration 10 uM, replicate 2

SMILES: Cc1c(CC(=O)O)c2cccnc2n1Cc1ccc(S(C)(=O)=O)cc1C(F)(F)F [FEVIPIPRANT]
- Population Apoptotic (%) [1]: 27%
- Population Fragmented Nuclei (%) [1]: 6%
- Population Healthy Nuclei (%) [1]: 83%
- Population Hoechst High Intensity Objects (%) [1]: 5%
- Population Membrane Permeable-Phenotype (%) [1]: 0%
- Population Mitochondria Different-Phenotype (%) [1]: 32%
- Population Mitotic Cells (%) [1]: 72%
- Population Normal (%) [1]: 94%
- Population Pyknosed Nuclei (%) [1]: 9%
- Population Tubulin-Different-Phenotype (%) [1]: 22%
- Total Cell Count [1]: 471
- Population Apoptotic (%) [2]: 41%
- Population Fragmented Nuclei (%) [2]: 7%
- Population Healthy Nuclei (%) [2]: 79%
- Population Hoechst High Intensity Objects (%) [2]: 7%
- Population Mitochondria Different-Phenotype (%) [2]: 52%
- Population Mitotic Cells (%) [2]: 58%
- Population Normal (%) [2]: 92%
- Population Pyknosed Nuclei (%) [2]: 12%
- Population Tubulin-Different-Phenotype (%) [2]: 16%
- Total Cell Count [2]: 370
- Population Apoptotic (%) [3]: 33%
- Population Fragmented Nuclei (%) [3]: 5%
- Population Healthy Nuclei (%) [3]: 80%
- Population Hoechst High Intensity Objects (%) [3]: 6%
- Population Membrane Permeable-Phenotype (%) [3]: 0%
- Population Mitochondria Different-Phenotype (%) [3]: 46%
- Population Mitotic Cells (%) [3]: 66%
- Population Normal (%) [3]: 93%
- Population Pyknosed Nuclei (%) [3]: 13%
- Population Tubulin-Different-Phenotype (%) [3]: 29%
- Total Cell Count [3]: 417
- Population Apoptotic (%) [4]: 52%
- Population Fragmented Nuclei (%) [4]: 11%
- Population Healthy Nuclei (%) [4]: 75%
- Population Hoechst High Intensity Objects (%) [4]: 10%
- Population Mitochondria Different-Phenotype (%) [4]: 66%
- Population Mitotic Cells (%) [4]: 47%
- Population Normal (%) [4]: 89%
- Population Pyknosed Nuclei (%) [4]: 12%
- Population Tubulin-Different-Phenotype (%) [4]: 32%
- Total Cell Count [4]: 303
- Population Apoptotic (%) [5]: 22%
- Population Fragmented Nuclei (%) [5]: 8%
- Population Healthy Nuclei (%) [5]: 81%
- Population Hoechst High Intensity Objects (%) [5]: 3%
- Population Membrane Permeable-Phenotype (%) [5]: 1%
- Population Mitochondria Different-Phenotype (%) [5]: 18%
- Population Mitotic Cells (%) [5]: 77%
- Population Normal (%) [5]: 96%
- Population Pyknosed Nuclei (%) [5]: 10%
- Population Tubulin-Different-Phenotype (%) [5]: 18%
- Total Cell Count [5]: 637
- Population Apoptotic (%) [6]: 43%
- Population Fragmented Nuclei (%) [6]: 7%
- Population Healthy Nuclei (%) [6]: 82%
- Population Hoechst High Intensity Objects (%) [6]: 4%
- Population Membrane Permeable-Phenotype (%) [6]: 0%
- Population Mitochondria Different-Phenotype (%) [6]: 37%
- Population Mitotic Cells (%) [6]: 56%
- Population Normal (%) [6]: 95%
- Population Tubulin-Different-Phenotype (%) [6]: 14%
- Total Cell Count [6]: 457
- Population Apoptotic (%) [7]: 33%
- Population Fragmented Nuclei (%) [7]: 8%
- Population Healthy Nuclei (%) [7]: 80%
- Population Hoechst High Intensity Objects (%) [7]: 5%
- Population Membrane Permeable-Phenotype (%) [7]: 0%
- Population Mitochondria Different-Phenotype (%) [7]: 31%
- Population Mitotic Cells (%) [7]: 66%
- Population Normal (%) [7]: 94%
- Population Pyknosed Nuclei (%) [7]: 10%
- Population Tubulin-Different-Phenotype (%) [7]: 20%
- Total Cell Count [7]: 499
- Population Apoptotic (%) [8]: 50%
- Population Fragmented Nuclei (%) [8]: 9%
- Population Healthy Nuclei (%) [8]: 81%
- Population Hoechst High Intensity Objects (%) [8]: 11%
- Population Mitochondria Different-Phenotype (%) [8]: 44%
- Population Mitotic Cells (%) [8]: 50%
- Population Normal (%) [8]: 88%
- Population Pyknosed Nuclei (%) [8]: 8%
- Total Cell Count [8]: 334
- Population Apoptotic (%) [9]: 16%
- Population Fragmented Nuclei (%) [9]: 13%
- Population Healthy Nuclei (%) [9]: 79%
- Population Hoechst High Intensity Objects (%) [9]: 1%
- Population Membrane Permeable-Phenotype (%) [9]: 2%
- Population Mitochondria Different-Phenotype (%) [9]: 12%
- Population Mitotic Cells (%) [9]: 83%
- Population Normal (%) [9]: 98%
- Population Pyknosed Nuclei (%) [9]: 7%
- Population Tubulin-Different-Phenotype (%) [9]: 12%
- Total Cell Count [9]: 1065
- Population Apoptotic (%) [10]: 20%
- Population Fragmented Nuclei (%) [10]: 11%
- Population Healthy Nuclei (%) [10]: 82%
- Population Hoechst High Intensity Objects (%) [10]: 2%
- Population Membrane Permeable-Phenotype (%) [10]: 0%
- Population Mitochondria Different-Phenotype (%) [10]: 16%
- Population Mitotic Cells (%) [10]: 79%
- Population Normal (%) [10]: 97%
- Population Pyknosed Nuclei (%) [10]: 6%
- Population Tubulin-Different-Phenotype (%) [10]: 10%
- Total Cell Count [10]: 713
- Population Apoptotic (%) [11]: 29%
- Population Fragmented Nuclei (%) [11]: 14%
- Population Healthy Nuclei (%) [11]: 78%
- Population Hoechst High Intensity Objects (%) [11]: 4%
- Population Membrane Permeable-Phenotype (%) [11]: 0%
- Population Mitochondria Different-Phenotype (%) [11]: 24%
- Population Mitotic Cells (%) [11]: 70%
- Population Normal (%) [11]: 95%
- Population Pyknosed Nuclei (%) [11]: 7%
- Population Tubulin-Different-Phenotype (%) [11]: 14%
- Total Cell Count [11]: 794
- Population Apoptotic (%) [12]: 45%
- Population Healthy Nuclei (%) [12]: 77%
- Population Hoechst High Intensity Objects (%) [12]: 7%
- Population Membrane Permeable-Phenotype (%) [12]: 1%
- Population Mitochondria Different-Phenotype (%) [12]: 22%
- Population Mitotic Cells (%) [12]: 55%
- Population Normal (%) [12]: 92%
- Population Pyknosed Nuclei (%) [12]: 8%
- Population Tubulin-Different-Phenotype (%) [12]: 17%
- Total Cell Count [12]: 491
